The record followed here is ChEMBL document CHEMBL4145525, “Machine learning prioritizes synthesis of primaquine ureidoamides with high antimalarial activity and attenuated cytotoxicity” (Eur J Med Chem, 2018).

For data set [1], the system named is NCI-H460. Briefly: Cytotoxicity against human NCI-H460 cells assessed as growth inhibition after 72 hrs by MTT assay. The format is cell-based. The following applies: NCI-H460, 72 h. Summed up: (§1)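 Monolayers grown in DMEM or RPMI-1640 with 10% FBS, 2 mM L-glutamine and penicillin/streptomycin at 37 °C, 5% CO2. Seeded at 2×10^4–4×10^4 cells/well and attached for 24 h. Five serial 10-fold dilutions added, final DMSO <0.2%. MTT read-out at 72 h; percentage growth calculated. IC50 by linear interpolation between concentrations bracketing 50% growth; at least two biological replicates.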

Data set [2] deals with NCI-H460. Briefly: Cytotoxicity against human NCI-H460 cells assessed as growth inhibition at 10 uM cotreated with G6PD inhibitor 6-AN after 72 hrs by MTT assay. It counts as cell-based. The following applies: nci-h460, 72 h. Summed up: (§2)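 Adherent cells seeded at 2×10^4–4×10^4 cells/well and left 24 h, then treated with compound alone or together with 6-aminonicotinamide (always 10 µM, used to mimic G6PD deficiency). Final DMSO <0.2%. Growth measured by MTT after 72 h and expressed as percentage growth relative to untreated cells.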
Background: Formazan colour is commonly taken as a measure of viable cells.

A further data set relates to A2780. The data set is described as follows: Cytotoxicity against human A2780 cells assessed as growth inhibition after 72 hrs by MTT assay. The following applies: A2780, 72 h. It counts as cell-based. Summed up: as §1
The test system of another data set is L6. The data set is described as follows: Cytotoxicity against rat L6 cells assessed as reduction in cell viability after 70 hrs by Alamar blue assay. The format is cell-based. The following applies: L6, 70 h. The essentials: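 L6 rat skeletal myoblasts were plated at 4000 cells/well in RPMI 1640 with L-glutamine and 10% FBS. Eleven 3-fold drug dilutions, 100 to 0.002 µg/ml. After 70 h, Alamar Blue was added for 2 h and fluorescence read (ex 536 nm, em 588 nm). IC50 by linear interpolation from sigmoid dose-inhibition curves.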
On the technique in general: The colour change of resazurin is a common sign of viable cells or microbes.

For data set [3], the system named is MCF7. The data set is described as follows: Cytotoxicity against human MCF7 cells assessed as growth inhibition at 10 uM cotreated with G6PD inhibitor 6-AN after 72 hrs by MTT assay. Particulars: mcf7, 72 h. The format is cell-based. Summed up:
as §2

A short description of data set [4]: Selectivity index, ratio of IC50 for rat L6 cells to IC50 for erythrocytic stage of Plasmodium falciparum NF54. It counts as toxicity. Particulars: read-out: Ratio IC50. Summed up:
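Ratio of the L6 cytotoxicity IC50 to the IC50 against P. falciparum NF54.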

The test system of data set [5] is MCF7. The data set is described as follows: Cytotoxicity against human MCF7 cells assessed as growth inhibition after 72 hrs by MTT assay. It counts as cell-based. Particulars: MCF7, 72 h. Summed up:
as §1

In the next data set the test system is Plasmodium falciparum. The data set is described as follows: Antiplasmodial activity against erythrocytic stage of Plasmodium falciparum NF54 assessed as reduction in [3H]hypoxanthine incorporation after 48 hrs by liquid scintillation counting method. The format is functional, organism-based. Summed up: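 Asexual blood-stage NF54 grown in hypoxanthine-free RPMI 1640 with HEPES, NaHCO3, neomycin and Albumax, using washed human A+ erythrocytes at 2.5% hematocrit and 0.3% parasitemia. Compounds were made as 10 mg/ml DMSO stocks and run as eleven 3-fold dilutions, 100 to 0.002 µg/ml. Incubation at 37 °C in 4% CO2, 3% O2, 93% N2. After 48 h, 0.5 µCi 3H-hypoxanthine was added for a further 24 h, then harvested and scintillation counted. IC50 by linear interpolation of sigmoidal curves; averages of 2–3 independent experiments.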

The test system of the next data set is SW-620. Briefly: Cytotoxicity against human SW620 cells assessed as growth inhibition after 72 hrs by MTT assay. Particulars: SW-620, 72 h. The format is cell-based. Summed up:
as §1

Another data set deals with K562. Briefly: Cytotoxicity against human K562 cells assessed as growth inhibition after 72 hrs by MTT assay. Particulars: K562, 72 h. It counts as cell-based.
The nature of data set [6]: Cytotoxicity against human MCF7 cells assessed as cell growth at 10 uM after 72 hrs by MTT assay relative to control. The format is cell-based. The following applies: read-out: Activity. Summed up:
as §2

Data set [7] can be described thus: Cytotoxicity against human MCF7 cells assessed as cell growth at 10 uM cotreated with G6PD inhibitor 6-AN after 72 hrs by MTT assay relative to control. It counts as cell-based. Summed up:
as §2

Data set [8] can be described thus: Safety index, ratio of compound IC50 to primaquine IC50 for rat L6 cells. The format is ADME, cell-based. Particulars: read-out: Ratio IC50.
The test system of another data set is HL-60. Briefly: Cytotoxicity against human HL60 cells assessed as growth inhibition after 72 hrs by MTT assay. It counts as cell-based. The following applies: HL-60, 72 h.
The test system of a further data set is HCT-116. The data set is described as follows: Cytotoxicity against human HCT116 cells assessed as growth inhibition after 72 hrs by MTT assay. It counts as cell-based. Particulars: HCT-116, 72 h. Summed up: (§3)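 Cells cultured in DMEM or RPMI-1640 with 10% FBS, 2 mM L-glutamine and antibiotics at 37 °C, 5% CO2. Seeded at 2×10^4–4×10^4 cells/well and attached for 24 h before five serial 10-fold compound dilutions, final DMSO <0.2%. MTT at 72 h. IC50 interpolated between the two concentrations flanking 50% growth inhibition; single experiment.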

A further data set concerns CAPAN-1. The data set is described as follows: Cytotoxicity against human Capan1 cells assessed as growth inhibition after 72 hrs by MTT assay. It counts as cell-based. The following applies: CAPAN-1, 72 h. The essentials: as §3

The structures appear in SMILES notation.

What is called IC50 is the concentration at which inhibition is half-maximal. `COc1ccc(C(=NNC(=O)NNC(=O)NCCCC(C)Nc2cc(OC)cc3cccnc23)c2ccc(OC)cc2)cc1` (stereo unspecified): the IC50 was 5 µM in the data set on NCI-H460 [1]; 0.06 µM in the data set on A2780; 136 µM with L6; 0.9 to 1 µM in the data set on MCF7 [5]; 1900 to 2200 nM in the data set on Plasmodium falciparum. Moreover, the “growth inhibition (GI)” value with NCI-H460 [2] and in the data set with MCF7 [3] was “Toxic” each time. In addition, the selectivity ratio in data set [4] was found to be 61.9.
For `COc1cc(NC(C)CCCNC(=O)NNC(=O)NCCNC(c2ccccc2)(c2ccccc2)c2ccccc2)c2ncccc2c1` (stereo unspecified), the IC50 was 3 µM with NCI-H460 [1]; 1 µM in the data set with A2780; over 100 µM in the data set on L6; 3 µM in the data set on MCF7 [5]; 1200 nM in the data set on Plasmodium falciparum. For the same compound, the “growth inhibition (GI)” value in the data set on NCI-H460 [2] and with MCF7 [3] was “Toxic” each time. Moreover, the selectivity ratio in [4] is over 83.3.
Turning to `COc1ccc(C(=NNC(=O)NCCCC(C)Nc2cc(OC)cc3cccnc23)c2ccc(OC)cc2)cc1` (stereo unspecified), the IC50 was over 100 µM with NCI-H460 [1]; 1 µM with A2780; over 180 µM in the data set with L6; 2.8 to 3 µM with MCF7 [5]; 2300 to 2400 nM with Plasmodium falciparum. Further, the “growth inhibition (GI)” value with NCI-H460 [2] and with MCF7 [3] was “Toxic” in each case. Moreover, the selectivity ratio in data set [4] stood at 78.3.
With `COc1cc(NC(C)CCCNC(=O)NC(C(=O)NC(c2ccccc2)c2ccccc2)c2ccc(Cl)cc2)c2ncccc2c1` (stereo unspecified), the IC50 in the data set with NCI-H460 [1] was over 100 µM; with SW-620, 6 µM; in the data set with K562 it was over 100 µM; with A2780, over 100 µM; in the data set with L6, over 160 µM; in the data set with HL-60 it was over 100 µM. Also, the IC50 in the data set with MCF7 [5] was over 100 µM; in the data set with HCT-116 it was over 100 µM; in the data set with CAPAN-1 it was over 100 µM; with Plasmodium falciparum it was 1400 nM. In addition, the viability at 72 h, 10 µM was 80% in data set [6] and 65% in data set [7]. For the same compound, the selectivity ratio was 2.7 in [8] and over 114 in data set [4].
On to `COc1cc(NC(C)CCCNC(=O)NC(CC(C)C)C(=O)NC(c2ccccc2)c2ccccc2)c2ncccc2c1` (stereo unspecified), for which the IC50 was over 100 µM in the data set on NCI-H460 [1]; over 100 µM with SW-620; over 100 µM in the data set on K562; 36 µM with A2780; over 170 µM in the data set on L6; over 100 µM in the data set with HL-60. Besides, the IC50 in the data set with MCF7 [5] is over 100 µM; in the data set on HCT-116 it was over 100 µM; with CAPAN-1 it was over 100 µM; in the data set with Plasmodium falciparum, 3400 nM. For the same compound, the “growth inhibition (GI)” value with NCI-H460 [2] and in the data set with MCF7 [3] was “Non-Toxic” each time. Also, the selectivity ratio in data set [4] was over 50.
As for `COc1cc(NC(C)CCCNC(=O)NC(C(=O)NC(c2ccccc2)c2ccc(Cl)cc2)c2ccccc2)c2ncccc2c1` (stereo unspecified), the IC50 in the data set with NCI-H460 [1] is over 100 µM; in the data set on SW-620, over 100 µM; in the data set on K562, over 100 µM; in the data set on A2780, over 100 µM; in the data set with L6, over 160 µM; in the data set on HL-60, over 100 µM. Besides, the IC50 in the data set on MCF7 [5] was over 100 µM; in the data set with HCT-116, over 100 µM; with CAPAN-1, over 100 µM; in the data set with Plasmodium falciparum, 3000 nM. Besides, the “growth inhibition (GI)” value in the data set with NCI-H460 [2] and in the data set with MCF7 [3] was “Non-Toxic” in each case. The selectivity ratio in data set [4] was over 53.3.
Turning to `COc1cc(NC(C)CCCNC(=O)NC(C(=O)NC(c2ccccc2)c2ccc(Cl)cc2)c2ccc(Cl)cc2)c2ncccc2c1` (stereo unspecified), the IC50 in the data set on NCI-H460 [1] was over 100 µM; in the data set with SW-620 it was over 100 µM; in the data set on K562, over 100 µM; with A2780 it was 14 µM; in the data set with L6, over 150 µM; in the data set with HL-60, over 100 µM. For the same compound, the IC50 in the data set with MCF7 [5] is over 100 µM; in the data set on HCT-116, over 100 µM; in the data set on CAPAN-1, over 100 µM; in the data set with Plasmodium falciparum it was 1800 nM. Moreover, the “growth inhibition (GI)” value in the data set on NCI-H460 [2] is listed as “Non-Toxic”. Moreover, the viability at 72 h, 10 µM in data set [6] stood at 93%; in data set [7], 76%. The selectivity ratio in [8] was 2.5; in data set [4], over 83.3.
In the case of `COc1cc(NC(C)CCCNC(=O)NC(C(=O)N(C)C(c2ccccc2)c2ccccc2)c2ccccc2)c2ncccc2c1` (stereo unspecified), the IC50 in the data set with NCI-H460 [1] was 64 µM; with SW-620, over 100 µM; in the data set with K562, over 100 µM; in the data set on L6, over 140 µM; in the data set with HL-60, over 100 µM; in the data set on MCF7 [5], over 100 µM. For the same compound, the IC50 is over 100 µM in the data set with HCT-116, over 100 µM in the data set on CAPAN-1 and 6500 nM in the data set with Plasmodium falciparum. Also, in data set [4], the selectivity ratio is over 21.5.
Take `COc1cc(NC(C)CCCNC(=O)NC(C(=O)Nc2ccc(Br)cc2)c2ccc(Cl)cc2)c2ncccc2c1` (stereo unspecified): the IC50 in the data set on NCI-H460 [1] was 52 µM; in the data set on SW-620, 32 µM; in the data set on K562 it was over 100 µM; in the data set on L6, 54 µM; in the data set on HL-60, over 100 µM; in the data set on MCF7 [5], 16 µM. The IC50 is over 100 µM in the data set with HCT-116, over 100 µM in the data set with CAPAN-1 and 3200 nM in the data set on Plasmodium falciparum. For the same compound, the selectivity ratio in data set [4] is 16.9.
`COc1cc(NC(C)CCCN)c2ncccc2c1` (stereo unspecified) [PRIMAQUINE PHOSPHATE]: the IC50 turned out to be 10 µM with NCI-H460 [1]; 14 µM in the data set on SW-620; 12 µM in the data set with K562; 5 µM in the data set with A2780; 59.5 µM in the data set with L6; 11.4 µM with HL-60. Also, the IC50 in the data set with MCF7 [5] is 5 µM; in the data set with HCT-116, 44.2 µM; in the data set with CAPAN-1, 14.2 µM; in the data set with Plasmodium falciparum it was 1500 nM. Besides, in data set [6], the viability at 72 h, 10 µM came out at 25%. The selectivity ratio in data set [4] came to 39.7.
